Source: ChEMBL document CHEMBL1212778, “Small-molecule inhibitors target Escherichia coli amyloid biogenesis and biofilm formation” (2009)
Values belong to the compound of their own block, whether it stands above or below them. Active and inactive are the calls of the source. No cut-off for these calls is given here.

How the values were obtained:
[1] = system: Escherichia coli; test: Inhibition of CsgF biogenesis in Escherichia coli K-12 at 2.5 mM after […] by polyacrylamide gel-shift assay; format: functional, organism-based
Summary of the method: (§1)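 MC4100 was grown 48 h at 26 °C on YESCA agar containing compound at 0.1, 1.0 or 2.5 mM final, with a DMSO carrier control (3.6% v/v). Cells were resuspended in PBS to OD600 0.5 and curli were dissociated with HFIP or formic acid. CsgA, CsgB, CsgF and CsgG were detected by SDS-PAGE immunoblot with curli-specific antibodies. MC4100Δcsg served as negative control.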

[2] = system: Escherichia coli; test: Antibacterial activity against Escherichia coli UTI89 at 400 uM after 24 hrs by spectrophotometry; format: functional, organism-based
[3] = system: Escherichia coli; test: Inhibition of curli protein biogenesis in uropathogenic Escherichia coli UTI89 at 60 to 250 uM after 48 hrs by electron microscopy; format: functional, organism-based
Summary of the method: (§2)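 UTI89 was inoculated from an overnight LB culture into YESCA broth containing compound and shaken at 100 rpm, 28 °C, for 48 h. Cells were pelleted, resuspended in PBS and normalized to OD600 0.5. Curli were dissolved with formic acid and analysed by curli-antibody immunoblot. Samples prepared the same way were also imaged by high-resolution EM.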

[4] = system: Escherichia coli; test: Inhibition of type 1 pili biogenesis in uropathogenic Escherichia coli UTI89 assessed as complete inhibition of biofilm formation in PVC wells at 50 uM after 48 hrs in LB broth medium by crystal violet staining; format: functional; conditions: UTI89, 48 h
Summary of the method: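 UTI89 was grown 48 h in LB broth in PVC microtiter wells with compound; biofilm here is type 1 pili-dependent. Wells were rinsed and stained with crystal violet. Percent inhibition is relative to no-compound controls on each plate, from four experiments.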

[5] = system: Escherichia coli; test: Inhibition of curli protein biogenesis in uropathogenic Escherichia coli UTI89 assessed as complete inhibition of biofilm formation in PVC wells at 50 to 400 uM after 48 hrs in YESCA broth medium by crystal violet staining; format: functional, organism-based
Summary of the method: (§3)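 UTI89 was grown 48 h in YESCA broth in PVC microtiter wells with compound. Wells were rinsed, stained with crystal violet and quantified. Percent inhibition is relative to no-compound controls included on each plate. Data are four experiments, with bars as s.d.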

[6] = system: Escherichia coli; test: Inhibition of CsgG biogenesis in Escherichia coli K-12 at 2.5 mM after […] by polyacrylamide gel-shift assay; format: functional, organism-based; summary of the method: as §1
[7] = system: Escherichia coli; test: Inhibition of type 1 pili biogenesis in uropathogenic Escherichia coli UTI89 at 500 uM after 48 hrs in YESCA broth medium by congo red staining-based confocal microscopy; format: functional, organism-based; conditions: in the assay text read “curli-dependent pellicle formation” for “type 1 pili biogenesis”
Summary of the method: (§4)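 Pellicle formation was scored visually in a 24-well plate assay. UTI89 was grown in Congo red-containing YESCA broth at 30 °C, with pellicles judged about 48 h after inoculation. DMSO carrier served as control.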

[8] = system: Escherichia coli; test: Inhibition of curli protein biogenesis in uropathogenic Escherichia coli UTI89 assessed as inhibition of biofilm formation in PVC wells at 100 uM after 48 hrs in YESCA broth medium by crystal violet staining; format: functional; conditions: UTI89, 48 h; summary of the method: as §3
[9] = system: Escherichia coli; test: Inhibition of curli protein biogenesis in uropathogenic Escherichia coli UTI89 assessed as complete inhibition of biofilm formation in PVC wells at 200 uM after 48 hrs in YESCA broth medium by crystal violet staining; format: functional, organism-based; summary of the method: as §3
[10] = system: Escherichia coli; test: Inhibition of type 1 pili biogenesis in uropathogenic Escherichia coli UTI89 at 5 to 15 uM after 48 hrs by calcofluor staining-based confocal microscopy; format: functional, organism-based
[11] = system: Escherichia coli; test: Inhibition of type 1 pili biogenesis in uropathogenic Escherichia coli UTI89 at 5 to 15 uM after 48 hrs by congo red staining-based confocal microscopy; format: functional, organism-based
[12] = system: Escherichia coli; test: Inhibition of type 1 pili biogenesis in uropathogenic Escherichia coli UTI89 at 25 uM after 48 hrs in YESCA broth medium by […]; format: functional, organism-based; summary of the method: as §4
[13] = system: Escherichia coli; test: Inhibition of curli protein biogenesis in Escherichia coli K-12 at 2.5 mM […] by polyacrylamide gel-shift assay; format: functional, organism-based; summary of the method: as §1
[14] = system: Escherichia coli; test: Inhibition of curli protein biogenesis in uropathogenic Escherichia coli UTI89 at 60 to 250 uM after 48 hrs in YESCA broth medium by polyacrylamide gel-shift assay
[15] = system: Escherichia coli; test: Inhibition of curli protein biogenesis in uropathogenic Escherichia coli UTI89 assessed as complete inhibition of biofilm formation in PVC wells at 400 uM after 48 hrs in YESCA broth medium by crystal violet staining; format: functional, organism-based; summary of the method: as §3
[16] = target: Major curlin subunit (Escherichia coli (strain K12)) (UniProt P28307); test: Inhibition of CsgA polymerization in Escherichia coli K-12 at 125 uM after 24 hrs by thioflavin-T amyloid polymerization assay
Summary of the method: (§5)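 Freshly purified, soluble, unstructured C-terminal His6-CsgA (25 μM) was incubated with 25 μM ThT with or without compound. Fluorescence (excitation 438 nm, emission 495 nm) was followed over time at 60-min intervals. Soluble CsgA was confirmed by SDS-PAGE and anti-CsgA western blot, since polymerized CsgA is SDS-insoluble.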

[17] = system: Escherichia coli; test: Inhibition of curli protein biogenesis in uropathogenic Escherichia coli UTI89 at 60 to 250 uM after 48 hrs in YESCA broth medium by polyacrylamide gel-shift assay; format: functional, organism-based; summary of the method: as §2
[18] = target: Major curlin subunit (Escherichia coli (strain K12)) (UniProt P28307); test: Inhibition of CsgA polymerization in Escherichia coli K-12 at 25 uM after 24 hrs by thioflavin-T amyloid polymerization assay; summary of the method: as §5
[19] = system: Escherichia coli; test: Inhibition of type 1 pili biogenesis in uropathogenic Escherichia coli UTI89 at 5 to 15 uM after 48 hrs by SYTO83 staining-based confocal microscopy; format: functional, organism-based
[20] = system: Escherichia coli; test: Inhibition of […] in uropathogenic Escherichia coli UTI89 at 5 uM after 48 hrs in YESCA broth medium by congo red staining-based […]; format: functional, organism-based; summary of the method: as §4
[21] = system: Escherichia coli; test: Inhibition of curli protein biogenesis in Escherichia coli K-12 at 1 mM after […] by polyacrylamide gel-shift assay; format: functional, organism-based; summary of the method: as §1
[22] = system: Escherichia coli; test: Antibacterial activity against uropathogenic Escherichia coli UTI89 infected in C3H/HeN mouse assessed as reduction bacterial load in bladder at 250 uM after 6 hrs post-infection by punctate violet staining relative to control; format: functional, Urinary bladder
Summary of the method: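 UTI89 was grown under type 1 pili-inducing conditions with or without 250 μM compound, then resuspended in PBS to OD600 0.5. 50 μl (1–2 × 10^7 CFU) was instilled transurethrally into 7–8-week-old female C3H/HeN mice. At 6 hpi, bladders were homogenized and plated for CFU (16 h, 37 °C), or fixed and LacZ-stained to count IBCs. Two-tailed Mann-Whitney test.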

[23] = target: Major curlin subunit (Escherichia coli (strain K12)) (UniProt P28307); test: Inhibition of CsgA polymerization in Escherichia coli K-12 at 10 uM after 24 hrs by thioflavin-T amyloid polymerization assay; summary of the method: as §5
[24] = system: Escherichia coli; test: Inhibition of curli protein biogenesis in uropathogenic Escherichia coli UTI89 assessed as inhibition of biofilm formation in PVC wells at 50 uM after 48 hrs in YESCA broth medium by crystal violet staining; format: functional; conditions: UTI89, 48 h; summary of the method: as §3

Sequence of Major curlin subunit (Escherichia coli (strain K12)) (P28307 whole entry): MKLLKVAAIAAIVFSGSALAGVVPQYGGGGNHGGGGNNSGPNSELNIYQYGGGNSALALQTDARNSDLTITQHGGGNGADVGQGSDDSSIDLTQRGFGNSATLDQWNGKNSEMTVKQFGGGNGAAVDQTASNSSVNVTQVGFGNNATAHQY

SMILES: O=C(O)[C@@H]1CSc2c(C3CC3)c(Cc3cccc4ccccc34)cc(=O)n21
inhibition [1]: inactive | Activity [2]: inactive | inhibition [3]: inactive | inhibition at 50 µM [4]: 38% | inhibition [5]: inactive | inhibition [6]: inactive | inhibition [7]: inactive

inhibition [16]: Active | inhibition [18]: Active
SMILES: O=C(O)[C@@H]1CSc2c(-c3ccc(F)c(F)c3)c(Cc3ccc4ccccc4c3)cc(=O)n21
inhibition at 100 µM [8]: 50% | inhibition [1]: inactive | inhibition [9]: Active | Activity [2]: inactive | inhibition [3]: Active | inhibition [10]: Active | inhibition at 50 µM [4]: 92% | inhibition [11]: Active | inhibition [6]: inactive | inhibition [12]: Active | inhibition [13]: Active | inhibition [14]: Active | inhibition [15]: Active | inhibition [17]: Active | inhibition [19]: Active

SMILES: O=C(O)[C@@H]1CSc2c(-c3ccc(Br)cc3)c(Cc3cccc4ccccc34)cc(=O)n21
inhibition at 100 µM [8]: 50% | inhibition [20]: inactive | inhibition [1]: inactive | inhibition [9]: Active | Activity [2]: inactive | inhibition [3]: Active | inhibition [6]: inactive | inhibition [13]: inactive | inhibition [14]: Active | inhibition [15]: Active | inhibition [17]: Active

inhibition [23]: Active | inhibition [16]: Active | inhibition [18]: Active
SMILES: O=C(O)[C@@H]1CSc2c(-c3cccc(C(F)(F)F)c3)c(Cc3cccc4ccccc34)cc(=O)n21
inhibition at 100 µM [8]: 90% | inhibition [20]: Active | inhibition [1]: inactive | inhibition [21]: Active | fold change (FC) [22]: 10 | Activity [2]: inactive | inhibition [3]: Active | inhibition [10]: Active | inhibition at 50 µM [4]: 99% | inhibition [11]: Active | inhibition [6]: inactive | inhibition [14]: Active | inhibition at 50 µM [24]: 50% | inhibition [17]: Active | inhibition [19]: Active
